Results of several laboratories.
Each line is one published result; the experiments were not run side by side.
Target: Bone morphogenetic protein receptor type-2 (BMPR2, Homo sapiens, UniProt Q13873)
Residues used in one study (Q13873 27-1038): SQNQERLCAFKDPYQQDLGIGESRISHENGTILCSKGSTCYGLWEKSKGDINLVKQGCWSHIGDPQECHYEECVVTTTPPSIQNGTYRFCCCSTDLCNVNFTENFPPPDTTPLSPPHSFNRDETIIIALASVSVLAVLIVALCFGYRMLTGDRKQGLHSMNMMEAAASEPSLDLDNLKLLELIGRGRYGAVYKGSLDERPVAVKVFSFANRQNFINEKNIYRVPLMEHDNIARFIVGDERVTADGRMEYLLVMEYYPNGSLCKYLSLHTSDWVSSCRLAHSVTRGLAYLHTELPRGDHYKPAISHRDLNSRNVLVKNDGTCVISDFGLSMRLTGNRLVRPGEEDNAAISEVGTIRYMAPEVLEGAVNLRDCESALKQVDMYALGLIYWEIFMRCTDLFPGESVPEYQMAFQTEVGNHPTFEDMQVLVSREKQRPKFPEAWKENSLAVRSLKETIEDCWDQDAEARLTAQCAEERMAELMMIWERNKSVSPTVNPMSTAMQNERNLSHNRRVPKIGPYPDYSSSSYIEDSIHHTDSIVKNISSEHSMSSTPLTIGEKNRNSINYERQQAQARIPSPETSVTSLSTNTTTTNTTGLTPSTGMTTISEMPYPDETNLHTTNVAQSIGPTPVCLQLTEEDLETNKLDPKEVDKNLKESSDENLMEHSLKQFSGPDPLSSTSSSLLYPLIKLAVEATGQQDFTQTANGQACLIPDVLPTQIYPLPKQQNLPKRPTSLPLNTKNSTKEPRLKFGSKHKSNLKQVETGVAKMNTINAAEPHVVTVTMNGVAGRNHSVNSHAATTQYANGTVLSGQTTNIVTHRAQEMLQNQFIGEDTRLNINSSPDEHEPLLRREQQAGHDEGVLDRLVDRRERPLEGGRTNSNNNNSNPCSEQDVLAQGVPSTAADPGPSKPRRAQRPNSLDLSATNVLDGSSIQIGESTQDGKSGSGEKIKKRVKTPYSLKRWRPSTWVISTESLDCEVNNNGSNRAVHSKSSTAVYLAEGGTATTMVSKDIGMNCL

SMILES	assay	conditions	quantity	value
COc1cc(-c2cn(C3CCc4c(F)cccc4N(CC(F)(F)F)C3=O)nn2)ccc1-n1cnc(C)c1 (stereo not drawn)	cell-free assay, competition with immobilised ligand	1 µM	remaining binding	100%
COc1cc(Cl)c(C(=O)N[C@@H](CN[C@H]2CC[C@@H](N)CC2)Cc2ccc(C#N)cc2)cc1-c1ccc(CN[C@H](C)c2ccc(C)cc2)o1	enzyme activity, inhibitor	1 µM	remaining activity	99%
Cc1sc(C(=O)NC2COC2)cc1-n1cc(NC(=O)Nc2c(F)cccc2Cl)cn1	enzyme activity, inhibitor	10 µM	remaining activity	84.5%
Nc1ncnc2occ(-c3ccc(NC(=O)Nc4cc(C(F)(F)F)ccc4F)cc3)c12	cell-free assay	20 µM	remaining signal	60%
Cn1cncc1C1=CN(c2ncnc3[nH]cnc23)CCS1	enzyme activity, inhibitor, radiometric	50 nM	inhibition	21.3%
Cn1c2c(Cl)c(Cl)ccc2c2cn[nH]c(=O)c21	thermal stability, DSF	10 µM	ΔTm	2.9 °C
O=C(Nc1cnn(-c2csc(C(=O)NC3COC3)c2)c1)Nc1c(F)cccc1Cl	enzyme activity, inhibitor	5 µM	remaining activity	77.2%
CS(=O)(=O)Nc1cccc(-c2csc(NC(=O)CSc3nc4nccnc4c(=O)n3CCc3ccccc3)n2)c1	enzyme activity, inhibitor	10 µM	inhibition	3%
O=C(Nc1ccc(Oc2ccc(F)cc2)cc1)N1CCc2ncccc2[C@H]1c1ccc(F)cc1	cell-free assay, competition with immobilised ligand	1 µM	remaining binding	96%
Cn1c2c(c3ccc(Cl)c(Cl)c31)C(C#N)C1(CCOCC1)NC2=O (stereo not drawn)	thermal stability, DSF	10 µM	ΔTm	0.9 °C
CS(=O)(=O)NCC[C@H](NC(=O)c1cncc2c1cnn2-c1ccc(F)cc1)c1ccnc(S(C)(=O)=O)c1	cell-free assay, competition with immobilised ligand	1 µM	remaining binding	100%
Cn1c2c(c3ccc(Cl)c(Cl)c31)C(C#N)C1(CCNCC1)NC2=O (racemic)	thermal stability, DSF	10 µM	ΔTm	0.3 °C
